Most compounds without a hit are left out; they make up all but 1.7% or so of the library.
PglD inh: PglD (C. jejuni) enzyme inhibition. purified PglD enzyme, DTNB colorimetric CoA detection. actives 0.098% (n = 360,000). inhibition, % at 12.5 µM; in the data active = inhibition above about 16%, passing the limit was not always enough; inconclusive = no clear call, values can overlap the other calls
PfHsp90 yeast 2: growth inhibition of yeast expressing Plasmodium Hsp90; S. cerevisiae expressing PfHsp90, BacTiter-Glo ATP, 48 h; yeast lacking PDR1 and PDR3 efflux regulators; inhibition, % at 9.4 µM; actives 0.32% (n = 310,000);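 active = every replicate shows inhibition above about 80%, whatever the replicate mean, limit read from the data; inconclusive = mean inhibition reaches the set limit but some replicate falls short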;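 also: 0% = DMSO neutral controls and 100% = 20 µM radicicol positive controls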
FN deposition inh: fibronectin deposition inhibition; AH1F fibroblasts, Alexa488-fibronectin deposition fluorescence, overnight; inhibition, % at 12.6 µM; actives 0.086% (n = 350,000); AID 743247;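 active = mean inhibition across replicates of 30% or more, regardless of how many single replicates reach that level; inconclusive = mean under 30% yet at least half of replicates reach 30%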;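 also: positive control wells lacked labelled fibronectin entirely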
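Material: AH1F fibroblasts assembling fluorescent fibronectin matrix; amount: 10000 AH1F cells/well; medium: DMEM, 2% serum; reagent: Alexa488-fibronectin, 24 nM final in well; dosing: single compound dose, delivered by pin transfer; incubation: 1 h adhesion, overnight exposure; detection: fluorescence after three HBSS washes, excitation 485 nm, emission 525 nm; measure: fibronectin deposition inhibition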
CSC inhib: blocks cancer stem cells; actives 1.1% (n = 300,000); cancer stem cell-like cells viability, luminescence; inhibition, % at 7.5 µM; in the data active = inhibition above about 75%; inconclusive = no clear call, values can overlap the other calls; tested in HMLE shEcad cells
SKKanGAS inh: blocks kanamycin growth of S. pyogenes SKKanGAS strain | BacTiter-Glo, 6 h | inhibition, % at 7.5 µM | actives 1.3% (n = 300,000) | AID 1662;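 active = mean replicate score, as percent of positive control median, at least 50; inconclusive = mean below 50 but one replicate at or above 50; inactive = mean and every replicate below 50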;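 also: strain carries kanamycin resistance gene driven by streptokinase promoter and grows in 40 µg/ml kanamycin; loss of luminescence reflects streptokinase promoter inhibition or plain growth inhibition; 0% = median of DMSO wells and 100% = positive control at its reference dose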
Rtt109 HAT inh: blocks Candida albicans Rtt109/Vps75 acetyltransferase activity; actives 0.16% (n = 330,000); AID 540336; inhibition, % at 34.9 µM; Q5AAJ8; purified Rtt109/Vps75, ThioGlo CoA-SH fluorescence, 4 h;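 active = inhibition of at least 50% in every replicate; inconclusive = best replicate reaches 50% inhibition but some replicates fall short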
Target sequence (Q5AAJ8 whole entry, looked up): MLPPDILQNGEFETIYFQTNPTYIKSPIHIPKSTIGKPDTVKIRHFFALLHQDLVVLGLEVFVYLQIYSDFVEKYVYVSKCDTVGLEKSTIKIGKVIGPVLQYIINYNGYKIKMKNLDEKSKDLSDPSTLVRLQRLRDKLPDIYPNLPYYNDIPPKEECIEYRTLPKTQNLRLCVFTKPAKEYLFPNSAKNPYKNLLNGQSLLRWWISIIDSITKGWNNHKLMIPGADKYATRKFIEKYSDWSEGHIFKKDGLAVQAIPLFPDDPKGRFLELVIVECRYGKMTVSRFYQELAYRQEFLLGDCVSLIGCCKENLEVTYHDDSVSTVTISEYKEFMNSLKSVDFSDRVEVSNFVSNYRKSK
* = called active by the depositor; ? = inconclusive; . = no result shown.

SMILES	PglD inh	PfHsp90 yeast 2	FN deposition inh	CSC inhib	SKKanGAS inh	Rtt109 HAT inh
CC1=C(C(=O)OCc2ccccc2)N2C(=O)[C@@H](NC(=O)COc3ccccc3)[C@H]2SC1	1.0	18.4	-4.1	9.2	3.8	2.1
COc1ccc(NC(=O)N(C)C[C@@H]2OCCCC[C@H](C)Oc3ccc(NS(=O)(=O)c4ccc(C)cc4)cc3C(=O)N([C@H](C)CO)C[C@H]2C)cc1	17.2*	.	-1.4	.	.	.
CCNC(=O)[C@@H]1[C@@H](CO)[C@@H]2Cn3c(cccc3=O)[C@@H]2N1CC1CCCCC1	1.3	.	.	.	.	.
O=C(Nc1cccc(-c2ccc(N3CCOCC3)nn2)c1)c1ccc(Cl)cc1	-5.5	18.1	-1.9	.	36.1	6.0
Cc1ccc(CSCc2nc3ccccc3[nH]2)cc1	.	-11.6	3.5	.	0.5	26.7
O=S(=O)(NC1CC(NS(=O)(=O)OCC(Cl)(Cl)Cl)C2CCCCC12)OCC(Cl)(Cl)Cl (stereo not drawn)	-1.1	16.1	.	83.4*	90.8*	-0.1
O=[N+]([O-])c1ccc(S(=O)Cc2ccccc2)c([N+](=O)[O-])c1 (stereo not drawn)	.	136.8*	36.7*	.	.	-0.9
Cc1ccc(/C=C/c2ccc(=O)n(Cc3ccccc3Cl)n2)cc1	.	.	.	24.0	69.2*	-0.7
COc1ccc(C2=CC3=C(Br)C(=O)C(C)(O)C(=O)C3=CO2)cc1 (stereo not drawn)	-1.2	106.8*	.	-4.7	2.4	-8.9
Cc1cc(C(=O)Nc2cccc3ccccc23)c(C)o1	-7.7	0.8	-3.6	-8.2	-0.2	-0.4
Brc1ccc2[nH]c3c(N4CCc5ccccc5C4)ncnc3c2c1	.	.	.	80.0*	85.9*	.
CN(C)c1ccc(NC2=C(Cl)C(=O)c3ccccc3C2=O)cc1	-1.3	19.6	22.5	147.1*	.	-0.1
c1ccc(CNc2nc(NCc3ccccc3)c3ccccc3n2)cc1	7.1	9.5	.	135.4*	0.6	1.9
CC(C)(C)c1cc(C(=O)N/N=C/c2ccccc2O)n(-c2ccccc2)n1	.	-77.4	10.4	116.9*	73.3*	8.4
O=C(CSc1n[nH]c(-c2ccccc2Cl)n1)NC1CCCCC1	1.5	9.6	-3.0	-12.1	0.8	51.0*
C[C@]12CC[C@@H]3c4ccc(OC(=O)c5ccccc5)cc4CC[C@H]3[C@@H]1CC[C@@H]2O	-3.5	-30.0	-8.8	7.2	84.2*	-1.2
Oc1ccc(-c2c(-c3ccsc3)sc3ccccc23)cc1	3.2	107.0*	7.1	4.5	108.0*	-1.7
Cc1cccc(/C=N/Nc2cc(N3CCOCC3)nc(N3CCOCC3)n2)c1	.	11.0	35.6*	46.0	-8.6	12.1
C[C@@H]1CN([C@H](C)CO)C(=O)c2cc(NC(=O)Nc3ccc(F)cc3)ccc2O[C@H]1CN(C)Cc1ccc(Oc2ccccc2)cc1	-2.7	.	.	.	.	.
CN(C)/C=C/C(=O)c1ccc2noc(-c3ccc(F)cc3)c2c1	-1.8	59.4	17.9	-5.2	11.7	2.6
S=c1[nH]nc(-c2cc(-c3ccccc3)n[nH]2)n1/N=C/c1ccc(Br)s1	.	-15.9	-10.9	52.9	59.5*	-6.5
Cc1cccc(-n2c(C)cc(/C=C3\C(=N)N4N=C(CC(C)C)SC4=NC3=O)c2C)c1	-1.0	-10.2	11.8	-3.5	25.0	-0.3
C/C=C/c1ccccc1[C@H]1[C@@H](C#N)N(C(=O)c2cccnc2)[C@@H]1CO	.	.	-0.8	.	.	.
N#C/C(=C(/O)CSc1ccccn1)c1nc2ccccc2s1	.	27.7	-28.7	13.8	-0.5	-6.8
CCOC(=O)C1=C(C)NC(C)=C(C(=O)OCC)C1/C=C/c1ccccc1OC	.	15.0	2.9	12.9	2.8	4.9
CC(C)CC#Cc1cnc2c(c1)C(=O)N([C@H](C)CO)C[C@@H](C)[C@H](CN(C)Cc1ccc3c(c1)OCO3)O2	-1.4	.	.	.	.	.
COCC(=O)Nc1ccc2c(c1)C(=O)N(C)[C@H]1CC[C@H](CC(=O)NCc3cccc(F)c3)O[C@@H]1CO2	.	.	-18.1	.	.	.
O=[N+]([O-])c1cccc(CP(=O)(c2ccccc2)c2ccccc2)c1	-0.5	-3.2	0.8	-2.3	.	2.3
CCC(O)(CC)C(=O)N/N=C/c1cc(Br)cc(Br)c1O	11.0	-19.0	-13.9	?	89.2*	2.7
